From PubChem
Dynein transport = dynein cargo transport inhibition | 3617.4 mouse cells, GR-EGFP nuclear translocation imaging; test concentration mostly 20 µM; stimulated with dexamethasone, 1 µM; stronger effect = lower value | z-score, hits read low | hit rate 0.47% among 220,000 | AID 1381;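 active means plate z-score of nuclear minus cytoplasmic receptor signal below a set negative limit, without overly bright fluorescence or cell loss, cut at about -3.5 in these data, passing the limit was not always enough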;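 further: z-score of nuclear minus cytoplasmic ring GR-EGFP intensity difference per well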
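Buffer or medium: Induction medium lacking tetracycline, stripped serum | Also added: Dexamethasone agonist, 1.0 µM final, for 30 min | Timing: 48 h induction, 1 h compound, 30 min dex at 37 °C | Detection: Formaldehyde fixation, Hoechst nuclear stain, 10x automated fluorescence imaging | Measure: Nuclear versus cytoplasmic GR-EGFP signal, averaged per well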
S1P4 antagonist = human S1P4 receptor antagonism. O95977. S1P4-expressing cells, antagonist mode, reporter read-out. inhibition, % at 4.98 µM. hit rate 0.26% among 220,000; in the data active means inhibition above about 29%;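 further: 0% = wells stimulated with agonist and 100% = vehicle wells without agonist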
Target sequence (O95977 whole entry, looked up): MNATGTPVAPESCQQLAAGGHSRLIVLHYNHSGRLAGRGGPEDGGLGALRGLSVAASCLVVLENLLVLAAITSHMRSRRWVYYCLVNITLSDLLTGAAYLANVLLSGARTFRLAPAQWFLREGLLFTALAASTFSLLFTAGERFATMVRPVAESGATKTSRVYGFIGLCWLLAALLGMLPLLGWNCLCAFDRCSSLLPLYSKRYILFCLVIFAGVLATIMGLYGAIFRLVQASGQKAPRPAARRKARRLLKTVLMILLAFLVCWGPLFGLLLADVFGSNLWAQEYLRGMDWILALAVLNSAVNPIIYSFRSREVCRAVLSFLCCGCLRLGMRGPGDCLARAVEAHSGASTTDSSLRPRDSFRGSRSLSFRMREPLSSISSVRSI
S1P3 antag-1 = antagonists of human S1P3 receptor; Q99500; CHO S1P3 NFAT-BLA reporter, FRET fluorescence, antagonist mode; inhibition, % at 4.98 µM; hit rate 0.27% among 170,000; AID 485;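 active means inhibition above the plate cutoff, the mean inhibition of test wells on that plate plus 3 SD, cut at about 28% in these data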;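 further: cells challenged with S1P at its EC80 of 0.8 µM; blue over green emission ratio from cleaved BLA substrate after 4 h stimulation; 0% = S1P-stimulated wells and 100% = unstimulated DMSO-only wells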
Biofilm kill mix = mixtures killing C. albicans biofilm | hit rate 0.02% among 120,000 | C. albicans biofilm persisters + clotrimazole, fluorescence viability; primary screen in compound mixtures of four per well | inhibition, % at 7.6 µM;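 active means inhibition above 30.3% in the primary screen of four-compound pools, then above 30% when the compound was retested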;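 further: compounds exposed to preformed 24 h biofilms for 48 h; 0% = untreated biofilm control and 100% = clotrimazole plus chlorhexidine kill blank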
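Incubation: 24 h biofilm formation, then 48 h compound exposure, 37 °C | Material: C. albicans biofilms | Buffer or medium: RPMI/MOPS medium, pH 7.0 | Measured by: 2-h Alamar Blue fluorescence, 535/590 nm excitation/emission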
TbHK1 inh = blocks Trypanosoma brucei hexokinase 1 activity; hit rate 0.11% among 220,000; inhibition, % at 10 µM; recombinant TbHK1, G6PDH-coupled NADH A340;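 active means inhibition of 50% or more in the single-dose primary screen; inactive means inhibition below 50%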
S1P4 agonist = human S1P4 receptor agonism. S1P4-expressing cell line, agonist reporter assay. activation, % at 4.98 µM. hit rate 0.35% among 220,000. AID 1509; in the data active means activation above about 11%;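 further: 0% = DMSO vehicle and 100% = reference agonist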
S1P3 antag-2 = human S1P3 receptor antagonism, confirmation; shares compounds with S1P3 antag-1; inhibition, % at 4.98 µM; hit rate 30% among 240; CHO S1P3 NFAT-BLA reporter, FRET, antagonist mode;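 active means inhibition above the hit threshold that was computed for the earlier primary screen, cut at about 30% in these data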;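 further: 0% = S1P-stimulated wells and 100% = unstimulated DMSO-only wells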
Active calls of the source: *; . = no result shown. This is a sample that favours compounds with a hit; in the whole collection about 1.3% have one here.

SMILES	Dynein transport	S1P4 antagonist	S1P3 antag-1	Biofilm kill mix	TbHK1 inh	S1P4 agonist	S1P3 antag-2
CCN1/C(=C/c2ccc3cc(C)ccc3[n+]2CC)Sc2cc(C)ccc21	-2.6	-10	39*	26	1	-1	21
Cc1nc(NS(=O)(=O)c2ccc(Cl)s2)c2c3c(sc2n1)CCCC3	0.45	-2	14	16	-10	-1	.
Cc1c(NC(=O)Nc2ccc(Cl)cc2)c(=O)n(-c2ccccc2)n1C	-1.4	7	27	.	-2	0	.
CC(Sc1cnccn1)C(=O)O (stereo not given)	0.027	-5	9	4	-4	-1	.
Cc1ccc(S(=O)(=O)Oc2ccccc2/C=N/N=C(N)N)cc1	-0.14	-7	36*	19	4	-1	-7
O=C(CCC1CCCC1)Nc1ccc([N+](=O)[O-])cn1	2.5	0	32*	8	-9	0	-2
O=C(COC(=O)c1cnc(Cl)c(Cl)c1)NCCC1=CCCCC1	-0.83	-9	33*	7	4	1	-17
CCCC(=O)Nc1ccc(Nc2ccccc2)cc1	1.8	-3	101*	18	33	1	-7
CCOc1ccc(-c2nnc(SCC(=O)Nc3cc(C)on3)o2)cc1	-0.18	-31	33*	17	9	-2	-20
CCCCSc1nnc(CSc2ncccn2)n1C	-0.33	-9	29*	9	-2	1	-5
Nc1ccc2nc3c(=O)n(C4CCCCC4)c(=O)[nH]c3nc2c1	-0.3	26	30*	14	-16	-2	13
Cc1ccc(OCC(=O)Nc2ccc3c(c2)OCCO3)cc1C	-0.61	-17	-7	18	2	-1	.
c1ccc(Cc2nnc3n2N=C(c2ccccc2)CS3)cc1	0.011	-6	29*	6	-2	1	-10
O=C(NC1=NN(c2ccccc2)CC1)Nc1ccccc1F	0.64	-2	-6	14	-3	0	.
COc1cccc(OC)c1C(=O)Nc1nc2cc3c(cc2s1)OCO3	1.7	-2	33*	11	-5	-1	-2
CC(C)Cn1c(N)c(C(=O)COC(=O)c2ccc([N+](=O)[O-])o2)c(=O)n(C)c1=O	-1.5	9	-21	21	-3	1	.
CCCCN1/C(=C/c2ccc3ccccc3[n+]2CC)Sc2ccccc21	0.13	-18	30*	11	3	-3	21
CCOc1cccc2c1OC1(C)CC2NC(=O)N1Cc1ccccc1 (stereo not given)	-0.25	-9	-5	35	6	-1	.
Cc1ccn2cc(C(=O)NCc3ccco3)nc2c1	-1.2	1	30*	12	2	1	-13
Cc1ccccc1COC(=O)c1nn(-c2ccccc2)nc1N	0.58	-13	-7	15	5	9	.
Cc1cc(S(=O)(=O)NCc2cccs2)ccc1-n1cnnn1	0.14	-17	30*	18	1	9	-5
Cc1c(-n2c(SC(C)C(=O)NC(N)=O)nc3ccccc3c2=O)c(=O)n(-c2ccccc2)n1C (stereo not given)	-0.56	-13	-7	4	-6	0	.
Cn1c(-c2c(N)n(-c3ccccc3)c3nc4ccccc4nc23)nc2ccccc21	-0.08	20	68*	11	-20	1	45*
Fc1ccc(CNC(=S)Nc2cccc(Cl)c2)cc1	1.4	-1	28*	6	6	-2	6
Cc1ccc2nc(C)c3c(c2c1)COC3	3.4	3	30*	13	3	1	-3
SMILES	Dynein transport	S1P4 antagonist	S1P3 antag-1	Biofilm kill mix	TbHK1 inh	S1P4 agonist	S1P3 antag-2
O=C(Cn1c(CO)nc2ccccc21)NC1CCCCCC1	-0.62	-4	-12	6	2	1	.
CCOC(=O)c1cc(C(=O)Nc2ccccc2F)nn1C	0.0082	-13	.	.	-5	2	.
COc1cccc(-c2nnc(SCC(=O)Nc3cc(C)on3)o2)c1	0.13	-20	-13	.	0	0	.
CC(C)c1ccc(/C=C/C(=O)NCCC2=CCCCC2)cc1	0.49	-23	30*	6	5	-1	-10
CC(C)OP(=O)(OC(C)C)C(O)c1ccc(N(C)C)cc1 (stereo not given)	-0.22	5	1	8	-6	0	.
Cc1ccc(S(=O)(=O)NCc2ccncc2)c(C)c1C	0.35	-21	35*	-4	1	0	17
CCCC[C@@H]1C[C@H]1[C@@H](NC(=O)c1cccs1)c1ccc(Cl)cc1	0.75	9	48*	8	9	1	69*
CC1CCCCC1NC(=O)CCCn1c(=S)[nH]c2ccccc2c1=O (stereo not given)	1.1	4	-10	5	0	-1	.
O/N=C(/CCc1ccccc1)C1(O)CCCCC1	0.6	-9	.	.	-1	1	.
Cc1cc(S(=O)(=O)NCc2cccnc2)ccc1-n1cnnn1	-0.97	-2	-30	.	5	-1	.
COc1ccc(CN(CC2CCC(C(=O)O)CC2)C(=S)Nc2cc(C)ccc2C)cc1 (stereo not given)	-1.4	-15	33*	19	-7	1	-16
COC(=O)c1cc(C(=O)OC)cc(N2C(=O)CC(NNC(=O)c3ccccc3Br)C2=O)c1 (stereo not given)	0.24	-24	.	.	-6	1	.
Cc1cc(OCC(=O)N2CCCCCC2)ccc1[N+](=O)[O-]	-0.55	-22	4	12	14	0	.
Cc1cc(C)n(-c2nc3c(c(=O)[nH]c(=O)n3C)n2Cc2cccc(Br)c2)n1	-0.55	-5	-6	.	24	0	.
O=C(COC(=O)CCCOc1ccc(Cl)cc1Cl)Nc1cccc(Cl)c1	-0.067	-27	43*	-4	22	1	-26
Cc1c(N=C2N=C(NC(=O)Nc3ccc(Cl)cc3)c3ccccc32)c(=O)n(-c2ccccc2)n1C	2.5	-8	40*	11	10	-2	4
Cc1[nH]c2ccccc2c1C(=O)C(=O)NCC1CCCO1 (stereo not given)	0.26	6	53*	1	-9	1	-12
CC(C(=O)Nc1cccc(Br)c1)c1ccc([N+](=O)[O-])cc1 (stereo not given)	-0.27	-3	30*	15	31	1	21
COCCCNC(=O)c1ccccc1-c1cc(C)no1	0.86	15	-8	17	-10	0	.
CCOC(=O)C1=C(Cc2ccc(C)cc2)C(=O)c2ccccc2C1=O	-0.51	0	.	.	-3	1	.
O=C(COC(=O)c1ccccn1)NCc1ccccc1	.	-23	.	.	0	2	.
COC(CNC(=O)c1cccnc1)OC	0.43	-9	-13	15	-1	2	.
CCc1cccc(NC(=O)C2CCCC2)c1	-0.4	2	14	.	-2	1	.
